According to ChEMBL document CHEMBL3526015, “Metabolism of the c-Fos/activator protein-1 inhibitor T-5224 by multiple human UDP-glucuronosyltransferase isoforms” (Drug Metab Dispos, 2011):

Experiments:
Liver microsome [1] = assay: Drug metabolism in human liver microsomes assessed as T-5224 hydroxyl O-glucuronide formation at 10 uM after 10 mins in presence of beta-estradiol by HPLC method; type: ADME
In short: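 Pooled liver microsomes (0.5 mg protein/mL) with 10 μM T-5224, 2 mM UDPGA and β-estradiol at 0–500 μM, 2% DMSO, in 50 mM Tris-HCl pH 7.5, 8 mM MgCl2 and alamethicin. Incubated 10 min at 37°C, stopped with acetonitrile. Glucuronides measured by HPLC at 290 nm; mean ± SD, n = 3.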

[2] = Drug metabolism in human intestinal microsomes assessed as T-5224 acyl O-glucuronide formation per mg protein after 10 to 60 mins by HPLC method; type: ADME, Intestine, Microsome
In short: (§1)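 Pooled liver microsomes (0.5 mg/mL) were incubated 10 min. Pooled intestinal microsomes (0.25 mg/mL) ran 10 min at T-5224 10–50 μM and 20 min at 1–5 μM. Buffer was 50 mM Tris-HCl pH 7.5 with 8 mM MgCl2, alamethicin and 2 mM UDPGA, at 37°C, in triplicate. Glucuronides G2/G3 were read by HPLC at 290 nm and fitted for Vmax/Km.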

Liver microsome [3] = assay: Drug metabolism in human liver microsomes assessed as T-5224 acyl O-glucuronide formation after 10 to 60 mins by HPLC method; type: ADME; in short: as §1
Liver microsome [4] = assay: Substrate inhibition of T-5224 acyl O-glucuronide formation in human liver microsomes after 10 to 60 mins by HPLC method
In short: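 Pooled liver (0.5 mg protein/mL) or intestinal (0.25 mg protein/mL) microsomes in 50 mM Tris-HCl pH 7.5, 8 mM MgCl2, alamethicin, 2% DMSO. T-5224 at 1–50 μM, 5 min preincubation at 37°C, started with 2 mM UDPGA. Incubated 10 min, or 20 min for intestinal microsomes at 1–5 μM. Acetonitrile stop, glucuronides by HPLC at 290 nm. Triplicates fitted to a substrate-inhibition model.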

[5] = Drug metabolism in pooled human intestinal microsomes assessed as T-5224 hydroxyl O-glucuronide formation at 10 uM after 10 mins by HPLC method; type: ADME, Intestine, Microsome
In short: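 T-5224 at 10 μM incubated for 10 min at 37°C with UDPGA (2 mM) in pooled liver (0.5 mg protein/mL) or intestinal (0.25 mg protein/mL) microsomes. Buffer was 50 mM Tris-HCl pH 7.5 with 8 mM MgCl2 and alamethicin, after 5 min preincubation. Stopped with acetonitrile; glucuronides quantified by HPLC at 290 nm.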

Cytochrome P450 2A6 = biological target: T1, Cytochrome P450 2A6 (Homo sapiens, UniProt P11509); assay: Drug metabolism assessed as human CYP2A6-mediated metabolite formation at 2 uM after 30 mins by HPLC method; type: ADME; conditions: recombinant enzyme, 0.5 h
T1 sequence (P11509 whole entry): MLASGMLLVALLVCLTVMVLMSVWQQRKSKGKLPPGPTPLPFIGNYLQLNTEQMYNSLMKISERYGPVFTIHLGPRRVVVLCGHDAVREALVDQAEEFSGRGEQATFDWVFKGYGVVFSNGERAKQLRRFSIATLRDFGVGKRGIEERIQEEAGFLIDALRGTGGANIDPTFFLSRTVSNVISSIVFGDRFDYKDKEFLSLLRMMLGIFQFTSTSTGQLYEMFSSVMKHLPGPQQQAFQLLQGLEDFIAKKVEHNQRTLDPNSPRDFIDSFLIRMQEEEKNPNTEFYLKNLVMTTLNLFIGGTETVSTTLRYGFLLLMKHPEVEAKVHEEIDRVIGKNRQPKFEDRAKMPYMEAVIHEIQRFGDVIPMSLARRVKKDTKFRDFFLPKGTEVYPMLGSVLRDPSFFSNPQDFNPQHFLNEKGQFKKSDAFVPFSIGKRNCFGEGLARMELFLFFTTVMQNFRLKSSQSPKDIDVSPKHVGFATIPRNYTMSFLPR
In short: (§2)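 Each recombinant human P450 was used at 50 pmol/mL with an NADPH-generating system and 2 μM 14C-T-5224 (0.5% DMSO final). Buffer was 100 mM Tris-HCl pH 7.5, except 100 mM potassium phosphate pH 7.4 for CYP2A6 and CYP2C9*1. Incubation ran 30 min at 37°C and was stopped with acetonitrile/methanol. Radioactive metabolite peaks were detected by C18 HPLC.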

Cytochrome P450 2B6 = biological target: T2, Cytochrome P450 2B6 (Homo sapiens, UniProt P20813); assay: Drug metabolism assessed as human CYP2B6-mediated metabolite formation at 2 uM after 30 mins by HPLC method; type: ADME; conditions: recombinant enzyme, 0.5 h; in short: as §2
T2 sequence (P20813 whole entry): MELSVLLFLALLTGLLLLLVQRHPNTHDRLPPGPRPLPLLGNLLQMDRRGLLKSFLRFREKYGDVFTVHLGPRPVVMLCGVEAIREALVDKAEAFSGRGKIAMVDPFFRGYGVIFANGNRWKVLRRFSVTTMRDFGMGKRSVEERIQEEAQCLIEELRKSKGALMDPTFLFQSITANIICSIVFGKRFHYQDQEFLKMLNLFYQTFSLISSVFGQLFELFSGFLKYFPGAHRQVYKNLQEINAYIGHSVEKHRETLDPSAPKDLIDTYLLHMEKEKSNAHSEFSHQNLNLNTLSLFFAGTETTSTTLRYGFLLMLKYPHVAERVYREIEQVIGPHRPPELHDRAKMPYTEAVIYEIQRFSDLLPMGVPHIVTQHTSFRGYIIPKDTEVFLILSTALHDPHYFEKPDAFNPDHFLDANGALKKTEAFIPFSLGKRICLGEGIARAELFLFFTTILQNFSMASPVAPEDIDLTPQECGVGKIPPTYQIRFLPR

Drug metabolism (Liver microsome [1]): metabolite_detected
Vmax [2]: 241 pmol/min
Km (Liver microsome [3]): 4.93 µM
Ki (Liver microsome [4]): 13.2 µM
Drug metabolism [5]: metabolite_detected
Drug metabolism (Cytochrome P450 2A6): metabolite_not_detected
Drug metabolism (Cytochrome P450 2B6): metabolite_not_detected
Compound: O=C(O)CCc1cc(C(=O)c2ccc(OC3CCCC3)cc2O)ccc1OCc1ccc2c(O)noc2c1
